According to ChEMBL document CHEMBL4196123, “Discovery of an Orally Bioavailable Dual PI3K/mTOR Inhibitor Based on Sulfonyl-Substituted Morpholinopyrimidines” (ACS Med Chem Lett, 2018):
Calls of active or inactive are those of the source. No cut-off for these calls is given here.

Experiments:
[1] = target: PI3-kinase p110-alpha/p85-alpha (Homo sapiens, UniProt P42336); experiment: Inhibition of recombinant human full length N-terminal His-tagged p110alpha/p85alpha expressed in baculovirus expression system using PIP2 as substrate measured after 1 hr by Alexa633 Tracer-based fluorescence polarization assay
Chain of PI3-kinase p110-alpha/p85-alpha (P27986 whole entry): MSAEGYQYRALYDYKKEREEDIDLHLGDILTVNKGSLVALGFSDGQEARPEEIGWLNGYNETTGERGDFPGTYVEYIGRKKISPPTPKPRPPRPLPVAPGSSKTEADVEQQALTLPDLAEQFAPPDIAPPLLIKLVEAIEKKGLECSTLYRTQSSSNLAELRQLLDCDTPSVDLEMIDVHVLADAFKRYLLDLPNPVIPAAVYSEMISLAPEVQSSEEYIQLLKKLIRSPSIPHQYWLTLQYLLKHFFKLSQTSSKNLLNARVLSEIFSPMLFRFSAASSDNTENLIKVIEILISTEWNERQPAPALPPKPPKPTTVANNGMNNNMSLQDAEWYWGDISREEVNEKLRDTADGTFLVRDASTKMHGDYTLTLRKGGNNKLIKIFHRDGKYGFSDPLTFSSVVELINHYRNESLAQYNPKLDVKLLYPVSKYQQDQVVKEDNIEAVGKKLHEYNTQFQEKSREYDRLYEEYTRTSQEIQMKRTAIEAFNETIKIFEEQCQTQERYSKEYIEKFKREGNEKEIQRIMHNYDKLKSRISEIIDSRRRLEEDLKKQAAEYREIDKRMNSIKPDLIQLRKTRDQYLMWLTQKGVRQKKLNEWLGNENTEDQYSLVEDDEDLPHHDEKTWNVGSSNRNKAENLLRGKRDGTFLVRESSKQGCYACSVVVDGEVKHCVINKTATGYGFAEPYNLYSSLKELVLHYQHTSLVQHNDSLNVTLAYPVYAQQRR
Chain of PI3-kinase p110-alpha/p85-alpha (P42336 whole entry): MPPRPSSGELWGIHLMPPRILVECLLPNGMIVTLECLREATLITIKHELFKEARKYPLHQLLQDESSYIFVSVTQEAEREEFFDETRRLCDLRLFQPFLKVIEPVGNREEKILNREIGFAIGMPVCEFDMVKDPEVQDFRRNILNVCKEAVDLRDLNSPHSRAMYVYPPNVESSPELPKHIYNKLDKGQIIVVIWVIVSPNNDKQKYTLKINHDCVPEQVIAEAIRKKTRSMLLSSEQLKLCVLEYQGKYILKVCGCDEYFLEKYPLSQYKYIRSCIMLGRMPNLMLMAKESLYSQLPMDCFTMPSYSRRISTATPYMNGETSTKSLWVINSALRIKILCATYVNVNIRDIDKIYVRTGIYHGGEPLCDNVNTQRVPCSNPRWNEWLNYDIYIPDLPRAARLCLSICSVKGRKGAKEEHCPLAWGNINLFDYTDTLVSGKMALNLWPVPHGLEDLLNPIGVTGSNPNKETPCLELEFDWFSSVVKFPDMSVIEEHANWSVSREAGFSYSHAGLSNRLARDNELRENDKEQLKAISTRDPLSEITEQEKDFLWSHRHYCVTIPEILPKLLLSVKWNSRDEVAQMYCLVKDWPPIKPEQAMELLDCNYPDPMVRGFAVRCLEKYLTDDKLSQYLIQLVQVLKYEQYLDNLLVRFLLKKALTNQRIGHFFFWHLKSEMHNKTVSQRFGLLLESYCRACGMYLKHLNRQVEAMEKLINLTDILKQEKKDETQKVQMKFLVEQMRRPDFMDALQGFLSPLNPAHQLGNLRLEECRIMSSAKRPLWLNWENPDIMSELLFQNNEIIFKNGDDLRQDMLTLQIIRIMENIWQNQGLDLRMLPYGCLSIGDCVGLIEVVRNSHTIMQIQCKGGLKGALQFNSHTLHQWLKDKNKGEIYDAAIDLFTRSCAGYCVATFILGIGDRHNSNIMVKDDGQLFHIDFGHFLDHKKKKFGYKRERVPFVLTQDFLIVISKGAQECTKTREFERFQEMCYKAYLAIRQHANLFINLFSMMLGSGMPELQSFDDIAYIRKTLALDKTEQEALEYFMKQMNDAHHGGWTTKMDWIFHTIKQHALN
Method in brief: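 PI3Kα enzyme inhibition; IC50 is the mean of duplicate measurements.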

[2] = Inhibition of PI3K in human PC3 cells assessed as reduction in AKT phosphorylation at Ser473 measured after 2 hrs by fluorescence assay; assay type: cell-based; details: PC-3, 2 h
T47D = experiment: Antiproliferative activity against human T47D cells harboring PI3KCA H1047R mutant after 72 hrs by MTT assay; assay type: functional, cell-based
MCF7 = experiment: Antiproliferative activity against human MCF7 cells harboring PIK3CA E545K mutant after 72 hrs by MTT assay; assay type: functional, cell-based; details: MCF7, 72 h
[3] = Intrinsic clearance in human liver microsomes at […] pretreated up to 45 mins followed by NADPH addition and measured by LC-MS/MS analysis; assay type: ADME, microsome; details: read-out: CLH
[4] = Intrinsic clearance in mouse liver microsomes at […] pretreated up to 45 mins followed by NADPH addition and measured by LC-MS/MS analysis; assay type: ADME, microsome; details: read-out: CLH
[5] = target: Serine/threonine-protein kinase mTOR (Homo sapiens, UniProt P42345); experiment: Inhibition of recombinant human GST-tagged mTOR catalytic domain (1360 to 2549 residues) expressed in baculovirus expression system using GFP-4EBP1 as substrate measured after 1 hr by Lathascreen method
[6] = target: Serine/threonine-protein kinase ATR (Homo sapiens) (UniProt Q13535); experiment: Inhibition of ATR in human HT-29 cells assessed as reduction in camptothecin-induced Chk1 phosphorylation at Ser345 residue up to 10 uM pretreated for 1 hr followed by camptothecin addition; assay type: cell-based
Chain of Serine/threonine-protein kinase ATR (Homo sapiens) (Q13535 whole entry, looked up): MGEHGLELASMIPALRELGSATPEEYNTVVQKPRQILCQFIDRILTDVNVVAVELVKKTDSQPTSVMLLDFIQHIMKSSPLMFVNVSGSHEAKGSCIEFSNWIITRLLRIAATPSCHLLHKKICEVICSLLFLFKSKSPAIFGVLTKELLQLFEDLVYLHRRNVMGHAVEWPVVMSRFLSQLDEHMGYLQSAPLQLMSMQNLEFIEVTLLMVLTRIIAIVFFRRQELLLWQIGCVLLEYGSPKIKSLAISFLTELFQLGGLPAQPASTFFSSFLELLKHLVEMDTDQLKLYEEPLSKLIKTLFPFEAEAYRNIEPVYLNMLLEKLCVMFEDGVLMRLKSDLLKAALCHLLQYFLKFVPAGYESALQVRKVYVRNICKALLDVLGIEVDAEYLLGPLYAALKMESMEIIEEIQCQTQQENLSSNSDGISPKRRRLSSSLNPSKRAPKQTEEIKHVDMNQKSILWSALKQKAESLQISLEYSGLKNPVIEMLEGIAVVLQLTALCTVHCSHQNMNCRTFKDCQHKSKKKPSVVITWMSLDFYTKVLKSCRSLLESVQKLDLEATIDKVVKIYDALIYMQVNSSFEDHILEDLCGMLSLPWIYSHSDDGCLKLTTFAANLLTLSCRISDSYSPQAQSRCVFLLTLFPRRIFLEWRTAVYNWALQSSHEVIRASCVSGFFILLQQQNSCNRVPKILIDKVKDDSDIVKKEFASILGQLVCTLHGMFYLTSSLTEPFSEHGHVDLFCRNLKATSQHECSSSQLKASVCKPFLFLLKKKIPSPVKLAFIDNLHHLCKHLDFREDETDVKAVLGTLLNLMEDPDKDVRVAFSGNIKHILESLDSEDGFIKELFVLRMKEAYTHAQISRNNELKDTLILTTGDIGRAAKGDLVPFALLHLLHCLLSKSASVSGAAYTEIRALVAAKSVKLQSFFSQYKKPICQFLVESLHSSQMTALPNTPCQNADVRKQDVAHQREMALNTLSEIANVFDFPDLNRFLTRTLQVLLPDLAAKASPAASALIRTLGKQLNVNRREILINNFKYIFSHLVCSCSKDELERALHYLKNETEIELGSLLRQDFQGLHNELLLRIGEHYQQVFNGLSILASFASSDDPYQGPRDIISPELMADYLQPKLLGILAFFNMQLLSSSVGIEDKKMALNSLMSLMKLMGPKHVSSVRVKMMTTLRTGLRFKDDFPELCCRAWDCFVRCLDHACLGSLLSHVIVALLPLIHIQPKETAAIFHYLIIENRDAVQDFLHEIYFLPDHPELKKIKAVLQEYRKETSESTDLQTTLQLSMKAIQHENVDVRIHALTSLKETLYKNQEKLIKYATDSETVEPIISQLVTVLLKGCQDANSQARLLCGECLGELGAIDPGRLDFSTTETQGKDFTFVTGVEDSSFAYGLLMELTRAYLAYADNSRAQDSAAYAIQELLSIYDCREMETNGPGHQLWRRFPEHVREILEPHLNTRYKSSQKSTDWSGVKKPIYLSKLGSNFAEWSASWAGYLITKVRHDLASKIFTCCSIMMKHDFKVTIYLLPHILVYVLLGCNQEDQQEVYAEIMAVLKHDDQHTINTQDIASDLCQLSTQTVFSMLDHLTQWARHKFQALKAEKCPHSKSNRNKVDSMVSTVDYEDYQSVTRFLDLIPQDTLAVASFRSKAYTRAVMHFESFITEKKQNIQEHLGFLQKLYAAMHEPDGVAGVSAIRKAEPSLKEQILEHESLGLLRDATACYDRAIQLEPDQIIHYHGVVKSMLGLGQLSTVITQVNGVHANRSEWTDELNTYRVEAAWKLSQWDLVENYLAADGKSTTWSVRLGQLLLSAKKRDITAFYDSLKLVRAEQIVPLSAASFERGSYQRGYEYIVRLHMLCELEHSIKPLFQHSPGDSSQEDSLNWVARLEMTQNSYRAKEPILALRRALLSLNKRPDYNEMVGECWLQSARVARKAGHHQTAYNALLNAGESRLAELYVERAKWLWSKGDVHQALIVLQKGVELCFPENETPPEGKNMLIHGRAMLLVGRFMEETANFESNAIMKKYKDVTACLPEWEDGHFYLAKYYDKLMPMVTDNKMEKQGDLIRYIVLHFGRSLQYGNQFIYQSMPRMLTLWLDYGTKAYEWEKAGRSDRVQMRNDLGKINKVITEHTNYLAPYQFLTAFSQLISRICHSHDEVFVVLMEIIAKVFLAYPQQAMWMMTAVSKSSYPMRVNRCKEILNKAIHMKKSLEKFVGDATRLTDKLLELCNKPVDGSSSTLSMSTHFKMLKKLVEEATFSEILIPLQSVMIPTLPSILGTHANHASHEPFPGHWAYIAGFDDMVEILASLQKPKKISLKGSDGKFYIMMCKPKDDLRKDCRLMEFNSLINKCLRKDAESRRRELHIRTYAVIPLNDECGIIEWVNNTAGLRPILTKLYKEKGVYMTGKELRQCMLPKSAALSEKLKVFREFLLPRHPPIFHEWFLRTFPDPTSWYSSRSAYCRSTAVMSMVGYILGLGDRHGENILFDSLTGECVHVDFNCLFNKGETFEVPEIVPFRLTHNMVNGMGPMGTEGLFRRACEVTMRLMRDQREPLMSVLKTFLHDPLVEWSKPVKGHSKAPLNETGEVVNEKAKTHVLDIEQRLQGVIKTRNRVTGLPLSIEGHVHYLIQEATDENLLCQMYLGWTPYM
Method in brief: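 HT-29 cells were pretreated with compound for 1 h, then exposed to camptothecin to induce DNA damage. ATR activity was read as phosphorylation of its substrate Chk1, with total Chk1 and β-actin as internal controls. […] served as reference inhibitor.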

HUVEC = experiment: Cytotoxicity against HUVEC after 72 hrs by MTT assay; assay type: cell-based; details: Homo sapiens
HT-29 [7] = experiment: Cell cycle arrest in human HT-29 cells assessed as accumulation at G2/M phase at 0.111 to 3 uM after 24 hrs by propidium iodide staining based flow cytometry; assay type: functional
HT-29 [8] = experiment: Antitumor activity against human HT-29 cells harboring PIK3CA P449T mutant xenografted in Balb/c nu/nu mouse assessed as tumor growth inhibition at 15 mg/kg, po administered daily via gavage for 27 days relative to control; assay type: functional; details: HT-29, po, 648 h, read-out: TGI
Method in brief: (§1)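 Balb/c nu/nu mice carrying HT-29 xenografts were dosed by daily oral gavage for 27 days, starting when mean tumor size was about 240 mm³; vehicle group as control. Tumor volume estimated over time, and TGI calculated after 27 days. Mean ± SEM, n = 6. Dunnett's multiple comparison test.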

HT-29 [9] = experiment: Antitumor activity against human HT-29 cells harboring PIK3CA P449T mutant xenografted in Balb/c nu/nu mouse assessed as tumor growth inhibition at 30 mg/kg, po administered daily via gavage for 27 days relative to control; assay type: functional; details: HT-29, po, 648 h, read-out: TGI; method in brief: as §1
Mus musculus = experiment: Toxicity in Balb/c nu/nu mouse xenografted with human HT-29 cells harboring PIK3CA P449T mutant assessed as body weight loss at 60 mg/kg, po administered daily via gavage for 10 days relative to control; details: in vivo, 240 h
PI3K p110 beta/p85 alpha = PI3K p110 beta/p85 alpha (Homo sapiens, UniProt P42338); experiment: Inhibition of recombinant human full-length N-terminal His6-tagged p110beta/recombinant human full length p85alpha expressed in baculovirus infected Sf21 insect cells using PIP2 as substrate measured after 1 hr by Alexa633 Tracer-based fluorescence polarization assay
[10] = target: PI3-kinase p110-delta/p85-alpha (Homo sapiens, UniProt O00329); experiment: Inhibition of recombinant human full-length N-terminal His6-tagged p110delta/recombinant human full length p85alpha expressed in baculovirus infected Sf21 insect cells using PIP2 as substrate measured after 1 hr by Alexa633 Tracer-based fluorescence polarization assay

SMILES | IC50 [1] [nM] | IC50 [2] [nM] | IC50 (T47D) [nM] | IC50 (MCF7) [nM] | other results
CS(=O)(=O)C1(c2cc(-c3cnc(N)cc3C(F)(F)F)nc(N3CCOCC3)n2)CCC1 | 15 | 248 | 138 | 134 | 
CS(=O)(=O)C1(c2cc(-c3cnc(N)cc3F)nc(N3CCOCC3)n2)CC1 | 41 | 369 | 62 | 27 | CLint scaled [3]: 5 to 16 mL/min/kg; CLint scaled [4]: 40 to 140 mL/min/kg
CS(=O)(=O)C1(c2cc(-c3cnc(N)cc3C(F)(F)F)nc(N3CCOCC3)n2)CC1 |  |  |  |  | IC50 [5]: 1680 nM; inhibition [6]: inactive; CLint scaled [3]: 9.86 mL/min/kg; CLint scaled [4]: 185 mL/min/kg
CS(=O)(=O)C1(c2cc(-c3cnc(N)cc3C(F)(F)F)nc(N3CCOCC3)n2)CCCC1 |  | 384 | 218 | 340 | 
C[C@@H]1COCCN1c1nc(-c2cnc(N)cc2C(F)(F)F)cc(C2(S(C)(=O)=O)CC2)n1 | 223 |  |  |  | 
CCS(=O)(=O)C1(c2cc(-c3cnc(N)cc3C(F)(F)F)nc(N3CCOCC3)n2)CC1 |  | 301 | 225 | 295 | 
CS(=O)(=O)C1(c2cc(-c3cnc(N)cc3C(F)(F)F)nc(N3CCOCC3)n2)CCCCC1 | 321 |  |  |  | 
Nc1cc(C(F)(F)F)c(-c2cc(N3CCOCC3)nc(N3CCOCC3)n2)cn1 [BUPARLISIB] |  | 365 | 286 | 206 | inhibition [6]: inactive; CLint scaled [3]: 10.9 mL/min/kg; CLint scaled [4]: 151 mL/min/kg; IC50 (HUVEC): 886 nM; Activity (HT-29 [7]): Active; inhibition in vivo at 15 mg/kg (HT-29 [8]): 39.4%; inhibition in vivo at 30 mg/kg (HT-29 [9]): 55.7%; Activity (Mus musculus): > 25%
C[C@H]1COCCN1c1nc(-c2cnc(N)cc2C(F)(F)F)cc(C2(S(C)(=O)=O)CCC2)n1 | 6 | 184 | 93 | 78 | 
C[C@H]1COCCN1c1nc(-c2cnc(N)cc2C(F)(F)F)cc(C2(S(C)(=O)=O)CCCC2)n1 | 22 | 674 | 139 | 159 | 
C[C@H]1COCCN1c1nc(-c2cnc(N)cc2F)cc(C(C)(C)S(C)(=O)=O)n1 | 20 | 121 | 33 | 15 | CLint scaled [3]: 5 to 16 mL/min/kg; CLint scaled [4]: 40 to 140 mL/min/kg
C[C@H]1COCCN1c1nc(-c2cnc(N)cc2C(F)(F)F)cc(C2(S(C)(=O)=O)CC2)n1 | 9 to 16 | 546 | 129 | 112 | IC50 (PI3K p110 beta/p85 alpha): 264 nM; IC50 [10]: 197 nM; IC50 [5]: 2120 nM; inhibition [6]: inactive

Further lines, with some results ahead:

IC50 [1] [nM] | IC50 [2] [nM] | IC50 (T47D) [nM] | IC50 (MCF7) [nM] | SMILES | other results
9 | 1550 | 478 | 897 | CC(C)(c1cc(-c2cnc(N)cc2C(F)(F)F)nc(N2CCOCC2)n1)S(=O)(=O)c1ccccc1 | 
 | 312 | 58 | 224 | CC(C)(c1cc(-c2cnc(N)cc2C(F)(F)F)nc(N2CCOCC2)n1)S(C)(=O)=O | 
7 | 367 | 129 | 184 | Nc1cc(C(F)(F)F)c(-c2cc(C3(S(=O)(=O)c4ccccc4F)CC3)nc(N3CCOCC3)n2)cn1 | 
66 | 215 | 123 | 104 | CC(C)(c1cc(-c2cnc(N)cc2F)nc(N2CCOCC2)n1)S(C)(=O)=O | CLint scaled [3]: 5 to 16 mL/min/kg; CLint scaled [4]: 40 to 140 mL/min/kg
14 | 606 | 242 | 286 | Nc1cc(C(F)(F)F)c(-c2cc(C3(S(=O)(=O)c4cccc(F)c4)CC3)nc(N3CCOCC3)n2)cn1 | 
25 | 846 | 513 | 408 | CS(=O)(=O)C(F)(F)c1cc(-c2cnc(N)cc2C(F)(F)F)nc(N2CCOCC2)n1 | 
65 | 1180 | 1060 | 599 | CC(C)S(=O)(=O)C(C)(C)c1cc(-c2cnc(N)cc2C(F)(F)F)nc(N2CCOCC2)n1 | 
 | 668 | 324 | 513 | Nc1cc(C(F)(F)F)c(-c2cc(C3(S(=O)(=O)c4ccccc4)CC3)nc(N3CCOCC3)n2)cn1 | 
58 | 430 | 160 | 437 | CC(C)S(=O)(=O)C1(c2cc(-c3cnc(N)cc3C(F)(F)F)nc(N3CCOCC3)n2)CC1 | 
 | 3010 | 1670 | 1510 | CS(=O)(=O)Cc1cc(-c2cnc(N)cc2C(F)(F)F)nc(N2CCOCC2)n1 | IC50 [5]: 14000 nM; inhibition [6]: inactive
56 | 2450 | 1160 | 1140 | CS(=O)(=O)C(F)c1cc(-c2cnc(N)cc2C(F)(F)F)nc(N2CCOCC2)n1 (configuration not stated) | 
218 |  |  |  | CC(C)C(c1cc(-c2cnc(N)cc2C(F)(F)F)nc(N2CCOCC2)n1)S(C)(=O)=O (configuration not stated) | 
40 | 947 | 552 | 512 | CCS(=O)(=O)C(C)(C)c1cc(-c2cnc(N)cc2C(F)(F)F)nc(N2CCOCC2)n1 | 
57 | 1280 | 619 | 572 | Nc1cc(C(F)(F)F)c(-c2cc(C3(S(=O)(=O)c4ccc(F)cc4)CC3)nc(N3CCOCC3)n2)cn1 | 
 | 306 | 175 | 214 | C[C@H]1COCCN1c1nc(-c2cnc(N)cc2C(F)(F)F)cc(C(C)(C)S(C)(=O)=O)n1 | 
